Active and inactive are the calls of the source. No cut-off for these calls is given here.
Experiments:
[1] = target: T1, Ribonucleoside-diphosphate reductase large subunit (Homo sapiens) (UniProt P23921); assay: Inhibition of RRM1 in human U2OS cells assessed as gammaH2AX induction at 0.5 to 125 uM after 2 hrs by FITC/propidium iodide-staining based flow cytometry in presence of SCH900776; assay type: cell-based
T1 sequence (whole entry): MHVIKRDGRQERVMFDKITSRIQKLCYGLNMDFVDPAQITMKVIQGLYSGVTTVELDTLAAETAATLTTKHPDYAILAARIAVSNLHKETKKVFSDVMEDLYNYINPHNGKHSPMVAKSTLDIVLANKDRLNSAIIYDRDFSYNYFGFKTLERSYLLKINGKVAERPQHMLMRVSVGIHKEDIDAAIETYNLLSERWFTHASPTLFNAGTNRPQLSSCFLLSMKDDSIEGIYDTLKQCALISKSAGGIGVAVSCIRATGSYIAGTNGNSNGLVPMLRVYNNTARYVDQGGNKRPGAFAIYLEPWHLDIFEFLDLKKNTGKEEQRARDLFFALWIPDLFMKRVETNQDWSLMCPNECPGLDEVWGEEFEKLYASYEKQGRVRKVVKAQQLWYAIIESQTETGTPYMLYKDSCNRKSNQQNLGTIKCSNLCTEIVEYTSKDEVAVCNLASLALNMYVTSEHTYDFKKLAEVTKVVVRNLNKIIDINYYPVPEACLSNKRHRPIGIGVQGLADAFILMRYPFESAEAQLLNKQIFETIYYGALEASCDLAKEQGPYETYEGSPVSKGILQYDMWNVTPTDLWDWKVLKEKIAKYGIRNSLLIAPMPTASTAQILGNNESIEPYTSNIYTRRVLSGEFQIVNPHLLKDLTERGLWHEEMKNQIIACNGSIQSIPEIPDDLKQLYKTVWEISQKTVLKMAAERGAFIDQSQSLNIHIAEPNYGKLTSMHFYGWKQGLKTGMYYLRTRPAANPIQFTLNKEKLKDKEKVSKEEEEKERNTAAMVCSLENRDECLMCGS
Method in brief: (§1)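 U2OS cells were given titrated compound overnight, then kept with or without 0.5 uM SCH 900776 for a further 2 h in the compound's presence. Cells were fixed and permeabilized in 70% ethanol, stained with FITC anti-γH2AX antibody and counterstained with propidium iodide. Read-out was flow cytometry or imaging, given as % γH2AX-positive cells.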

[2] = target: T1, Ribonucleoside-diphosphate reductase large subunit (Homo sapiens); assay: Inhibition of RRM1 in human U2OS cells assessed as gammaH2AX induction at 0.5 to 125 uM after 2 hrs by FITC/propidium iodide-staining based flow cytometry in absence of SCH900776; assay type: cell-based; method in brief: as §1
[3] = target: T1, Ribonucleoside-diphosphate reductase large subunit (Homo sapiens); assay: Inhibition of RRM1 in human U2OS cells assessed as gammaH2AX induction after 2 hrs by FITC/propidium iodide-staining based flow cytometry in presence of SCH900776; assay type: cell-based; method in brief: as §1
[4] = target: T1, Ribonucleoside-diphosphate reductase large subunit (Homo sapiens); assay: Inhibition of RRM1 in human CEM cells assessed as depletion of dGTP level at 1 uM after 2 hrs by HPLC analysis; assay type: cell-based; conditions: CCRF-CEM
Method in brief: (§2)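 CEM cells were treated for 2 h, with untreated cells as control. Pellets were taken up in ice-cold water and deproteinized with an equal volume of 6% TCA. Supernatants were neutralized with NH4OH, then run on ion-pair HPLC (tetrabutylammonium hydroxide/KH2PO4, pH 7.0 gradient) with UV detection at 260 nm. Pool levels are peak AUC, in triplicate.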

Saccharomyces cerevisiae [5] = assay: Binding affinity to yeast RRM1 assessed as reduction of free compound level by line-broadening NMR spectroscopy relative to control; set-up: scale not given: the % may be the effect or the level left
[6] = target: T1, Ribonucleoside-diphosphate reductase large subunit (Homo sapiens); assay: Inhibition of RRM1 in human CEM cells assessed as depletion of dATP level at 1 uM after 2 hrs by HPLC analysis; assay type: cell-based; conditions: CCRF-CEM; method in brief: as §2
[7] = target: T1, Ribonucleoside-diphosphate reductase large subunit (Homo sapiens); assay: Inhibition of RRM1 in human CEM cells assessed as depletion of dCTP level at 1 uM after 2 hrs by HPLC analysis; assay type: cell-based; conditions: CCRF-CEM; method in brief: as §2
[8] = Competitive binding affinity to yeast RRM1 assessed as reduction in CDP NMR signals by STD-NMR spectroscopy; set-up: species or system Saccharomyces cerevisiae
Saccharomyces cerevisiae [9] = assay: Binding affinity to yeast RRM1 assessed as reduction of unbound-compound level at 200 uM by NOESY-spectroscopy
[10] = Binding affinity to yeast RRM1 assessed as reduction of unbound compound level by line-broadening NMR spectroscopy; set-up: species or system Saccharomyces cerevisiae
[11] = target: T2, Ribonucleotide reductase (Homo sapiens) (UniProt P23921+Q7LG56); assay: Inhibition of human RRM1/RNR2 activity using CDP as substrate assessed as reduction of CDP consumption at 100 uM preincubated for 30 mins followed by substrate addition measured after 1 hr by NMR spectroscopy; assay type: protein-complex assay
Method in brief: (§3)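 Human RRM1 and RNR2 were run at 27 °C in 50 mM d-Tris in D2O, pH 7.6, with 10 mM d-DTT. Compound was preincubated 30 min with active enzyme and 1 mM ATP. CDP was then added to start the reaction, which was heat-quenched after 1 h. 1H NMR measured dCDP formed and CDP consumed against control spectra. Controls were dATP, didox and gemcitabine diphosphate.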

[12] = target: T2, Ribonucleotide reductase (Homo sapiens); assay: Inhibition of human RRM1/RNR2 activity using CDP as substrate assessed as reduction of dCDP production at 100 uM preincubated for 30 mins followed by substrate addition measured after 1 hr by NMR spectroscopy; assay type: protein-complex assay; method in brief: as §3

inhibition [1]	inhibition [2]	inhibition [3]	inhibition [4]	Activity (Saccharomyces cerevisiae [5])	inhibition [6]	inhibition [7]	Ki [8]	Kd [10]	inhibition [11]	inhibition [12]	SMILES	Activity (Saccharomyces cerevisiae [9])
Active	Active	Dose-dependent effect	–	–	–	–	–	–	–	–	Nc1ccn([C@@H]2O[C@H](CNCCN3CCCC3=O)[C@@H](O)C2(F)F)c(=O)n1	–
Active	Active	Dose-dependent effect	–	–	–	–	–	–	–	–	Nc1ccn([C@@H]2O[C@H](CNCc3ccco3)[C@@H](O)C2(F)F)c(=O)n1	–
Active	Active	Dose-dependent effect	Active	27%	Active	Active	150 µM	200 µM	32%	32%	Nc1ccn([C@@H]2O[C@H](CN3CCn4nccc4C3)[C@@H](O)C2(F)F)c(=O)n1	Active
Active	Active	–	–	–	–	–	–	–	–	–	Nc1ccn([C@@H]2O[C@H](CO)[C@@H](O)C2(F)F)c(=O)n1	–
Active	Active	Dose-dependent effect	–	–	–	–	–	–	–	–	C[C@H](NC[C@H]1O[C@@H](n2ccc(N)nc2=O)C(F)(F)[C@@H]1O)c1ccnn1C	–
